# Data: ChEMBL document CHEMBL1145930, “Synthesis and evaluation of nitroheterocyclic carbamate prodrugs for use with nitroreductase-mediated gene-directed enzyme prodrug therapy” (J Med Chem, 2003)
# Tests used:
# [1] = Solubility in alpha-MEM culture medium; type: physicochemical
# Summary of the method: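 Solubility measured in α-MEM culture medium with 5% fetal calf serum, by HPLC analysis of the supernatant of a saturated solution.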
# [2] = system: EMT6; experiment: Inhibitory activity against EMT6 murine cell line; type: functional, cell-based; settings: Mus musculus
# Summary of the method: (§1)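 Aerobic growth inhibition of log-phase cells (parental NTR-negative lines). Cultures seeded 24 h before an 18 h drug exposure; cell density read 4–5 days later by sulforhodamine B staining. IC50 is the concentration giving 50% growth inhibition versus same-plate controls. Mean ± SEM of up to five independent experiments.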
# [3] = system: Mus musculus; experiment: In vivo maximum tolerance dose in C3H mice by ip administration; type: functional
# Summary of the method: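 Male C3H mice (ca. 25 g), groups of six, given single ip doses in 10^(1/8)-fold increments. Vehicle DMSO at 1 μL/g for most compounds; CB1954 given in 10% DMA/40% PEG400/50% water at 10 μL/g. Animals observed daily for 60 days; any losing >15% body weight or becoming moribund were terminated.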
# [4] = system: SK-OV-3; experiment: Inhibitory activity was determined against SKOV3 cell line in human; type: functional, cell-based; summary of the method: as §1
# [5] = system: V79; experiment: Inhibitory activity was determined against V79 cell line in chinese hamster; type: functional, cell-based; settings: Cricetulus griseus; summary of the method: as §1
# [6] = system: WiDr; experiment: Inhibitory activity was determined against WiDr cell line in human; type: functional, cell-based; summary of the method: as §1
# [7] = system: SK-OV-3; experiment: Ratio between SKOV3 and SKOV3-NTR neo was determined; type: functional, Homo sapiens
# Summary of the method: (§2)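 Parental and stably NTR-transfected cells were tested in parallel by aerobic SRB growth inhibition (18 h exposure, readout 4–5 days later). The ratio is IC50(NTR-ve)/IC50(NTR+ve), calculated within each experiment. Selection drug was kept during passage but omitted during experiments: puromycin 15 µM for V79, 5 µM for EMT6; G418 300 µg/mL for SKOV3/WiDr.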
# [8] = system: V79; experiment: Ratio between V79 and V79-NTRpuro was determined; type: functional, Cricetulus griseus; summary of the method: as §2
# [9] = system: WiDr; experiment: Ratio between WiDr and WiDr-NTRneo was determined; type: functional, Homo sapiens; summary of the method: as §2
# [10] = system: EMT6; experiment: Ratio between EMT6 and EMT6-NTRpuro was determined; type: functional, Mus musculus; summary of the method: as §2
# [11] = system: EMT6; experiment: Inhibitory activity against EMT6 (mouse mammary carcinoma) murine cell line; type: functional, cell-based; summary of the method: as §1
# [12] = system: SK-OV-3; experiment: Inhibitory activity against SKOV3 (human ovarian carcinoma) cell line in human; type: functional, cell-based; summary of the method: as §1
Compound,solubility [1] [µM],IC50 [2] [µM],MTD [3] [µM],IC50 [4] [µM],IC50 [5] [µM],IC50 [6] [µM],Ratio [7],Ratio [8],Ratio [9],Ratio [10],IC50 [11] [µM],IC50 [12] [µM]
COc1cc2cc(C(=O)C3CN(CCl)c4cc(NC(=O)OCc5ncc([N+](=O)[O-])n5C)c5ccccc5c43)[nH]c2c(OC)c1OC (centres undefined),8,78,>1000,146,68,230,50,10,100,71,–,–
COc1cc2cc(C(=O)C3CN(CCl)c4cc(NC(=O)OCc5ccc([N+](=O)[O-])s5)c5ccccc5c43)[nH]c2c(OC)c1OC (centres undefined),4,0.0043,–,0.0106,0.0035,0.018,7,3.1,13.5,16,–,–
CCOC(=O)c1cc(COC(=O)Nc2cc3c(c4ccccc24)C(C(=O)c2cc4cc(OC)c(OC)c(OC)c4[nH]2)CN3CCl)c([N+](=O)[O-])n1C (centres undefined),–,28,–,97,24,94,9.6,2,13,12,–,–
NC(=O)c1cc(N(CCBr)CCBr)c([N+](=O)[O-])cc1[N+](=O)[O-],40,54,–,58,–,–,211,302,174,1380,–,–
COc1cc2cc(C(=O)C3CN(CCl)c4cc(NC(=O)OCc5ncc([N+](=O)[O-])n5CCO)c5ccccc5c43)[nH]c2c(OC)c1OC (centres undefined),20,129,–,378,94,427,26,1.2,12.4,11,–,–
COc1cc2cc(C(=O)C3CN(CCl)c4cc(NC(=O)OCc5ccc([N+](=O)[O-])n5C)c5ccccc5c43)[nH]c2c(OC)c1OC (centres undefined),9,49,–,265,53,182,1.3,1,2.5,1.2,–,–
COc1cc2cc(C(=O)C3CN(CCl)c4cc(NC(=O)OCc5ccc([N+](=O)[O-])o5)c5ccccc5c43)[nH]c2c(OC)c1OC (centres undefined),11,18,–,76,20,89,1.2,1.1,1.9,1.2,–,–
NC(=O)c1cc(N2CC2)c([N+](=O)[O-])cc1[N+](=O)[O-] [TRETAZICAR],1600,–,–,–,–,–,317,2090,51,930,71,174
COc1cc2cc(C(=O)C3CN(CCl)c4cc(NC(=O)OCc5c([N+](=O)[O-])ccn5C)c5ccccc5c43)[nH]c2c(OC)c1OC (centres undefined),8.4,15,–,0.025,0.006,0.028,0.7,0.9,1.4,1.5,–,–
COc1cc2cc(C(=O)C3CN(CCl)c4cc(NC(=O)OCc5cnc([N+](=O)[O-])n5C)c5ccccc5c43)[nH]c2c(OC)c1OC (centres undefined),17,19.6,>1000,75,24,75,21,14.7,40,62,–,–
COc1cc2cc(C(=O)C3CN(CCl)c4cc(NC(=O)OCc5cnn(C)c5[N+](=O)[O-])c5ccccc5c43)[nH]c2c(OC)c1OC (centres undefined),8,39,–,0.032,41,0.0113,30.3,37,13.5,87,–,–
COc1cc2cc(C(=O)C3CN(CCl)c4cc(NC(=O)OCc5ccn(C)c5[N+](=O)[O-])c5ccccc5c43)[nH]c2c(OC)c1OC (centres undefined),18,64,–,116,62,219,0.5,1.5,1.8,1.3,–,–
COc1cc2cc(C(=O)C3CN(CCl)c4cc(NC(=O)OCc5ncn(C)c5[N+](=O)[O-])c5ccccc5c43)[nH]c2c(OC)c1OC (centres undefined),5.5,63,–,61,44,0.024,5.6,1.4,3.4,6.5,–,–
COc1cc2cc(C(=O)N3CC(CCl)c4c3cc(N)c3ccccc43)[nH]c2c(OC)c1OC (centres undefined),197,0.00037,–,0.0011,0.00033,0.0016,0.55,0.9,0.9,2,–,–
COc1cc2cc(C(=O)C3CN(CCl)c4cc(NC(=O)OCc5c([N+](=O)[O-])ncn5C)c5ccccc5c43)[nH]c2c(OC)c1OC (centres undefined),13,73,–,185,55,201,4.8,1.2,2.8,2.1,–,–
CCOC(=O)c1cc([N+](=O)[O-])c(COC(=O)Nc2cc3c(c4ccccc24)C(C(=O)c2cc4cc(OC)c(OC)c(OC)c4[nH]2)CN3CCl)n1C (centres undefined),21,–,–,98,52,223,0.8,1.8,1.3,–,–,–
